Entries after “also recorded” stand apart in the source; their conditions may differ.
biological target: Tlp10^LBD N120A (Campylobacter jejuni, UniProt Q0PCA6, N120A); experiment: biochemical; format: binding, C. jejuni; conditions: not given

| SMILES | Kd |
| --- | --- |
| N=C(N)NCCC[C@H](N)C(=O)O [arginine] | 50.1 ± 8 µM |
| N[C@@H](CC(=O)O)C(=O)O [aspartate] | 48 ± 7 µM |
| C[C@H](O)[C@@H](O)[C@@H](O)[C@H](O)C=O [fucose] | 19.2 ± 4 µM |
| CC[C@H](C)[C@H](N)C(=O)O [isoleucine] | 51.2 ± 1.2 µM |
| O=C(O)CC(O)C(=O)O (centres unmarked) [malate] | 215 ± 31 µM |
| OC[C@H]1OC(O)[C@@H](O)[C@@H](O)[C@@H]1O (some centres unmarked) [mannose] | 46.4 ± 12 µM |
| c1ncc2nc[nH]c2n1 [purine] | 34 ± 3 µM |

biological target: Tlp10^LBD N115A (Campylobacter jejuni, UniProt Q0PCA6, N115A); experiment: biochemical; format: binding, C. jejuni; conditions: not given

| SMILES | Kd |
| --- | --- |
| N=C(N)NCCC[C@H](N)C(=O)O [arginine] | 41.9 ± 12 µM |
| N[C@@H](CC(=O)O)C(=O)O [aspartate] | 29.5 ± 8 µM |
| C[C@H](O)[C@@H](O)[C@@H](O)[C@H](O)C=O [fucose] | 22 ± 2 µM |
| CC[C@H](C)[C@H](N)C(=O)O [isoleucine] | 48.1 ± 5 µM |
| O=C(O)CC(O)C(=O)O (centres unmarked) [malate] | 176 ± 10 µM |
| OC[C@H]1OC(O)[C@@H](O)[C@@H](O)[C@@H]1O (some centres unmarked) [mannose] | 52.1 ± 10 µM |
| c1ncc2nc[nH]c2n1 [purine] | 29 ± 8 µM |

biological target: T1, Tlp10^LBD wild type (Campylobacter jejuni, UniProt Q0PCA6); experiment: biochemical; format: binding; conditions: KD Tlp10^LBD Wild-type, SPR, Table 2, mean ± s.d., n = 3

| SMILES | Kd |
| --- | --- |
| N=C(N)NCCC[C@H](N)C(=O)O [arginine] | 27.9 ± 3 µM |
| N[C@@H](CC(=O)O)C(=O)O [aspartate] | 32.3 ± 10 µM |
| C[C@H](O)[C@@H](O)[C@@H](O)[C@H](O)C=O [fucose] | 30 ± 4.1 µM |
| CC[C@H](C)[C@H](N)C(=O)O [isoleucine] | 37.9 ± 7 µM |
| O=C(O)CC(O)C(=O)O (centres unmarked) [malate] | 168 ± 19 µM |
| OC[C@H]1OC(O)[C@@H](O)[C@@H](O)[C@@H]1O (some centres unmarked) [mannose] | 39.6 ± 9 µM |
| c1ncc2nc[nH]c2n1 [purine] | 21 ± 6 µM |

same assay, conditions: KD, SPR, wild-type Tlp10^LBD, mean ± SD, n = 3

| SMILES | Kd |
| --- | --- |
| N=C(N)NCCC[C@H](N)C(=O)O [arginine] | 27.9 ± 3 µM |
| N[C@@H](CC(=O)O)C(=O)O [aspartate] | 32.3 ± 10 µM |
| C[C@H](O)[C@@H](O)[C@@H](O)[C@H](O)C=O [fucose] | 30 ± 4.1 µM |
| CC[C@H](C)[C@H](N)C(=O)O [isoleucine] | 37.9 ± 7 µM |
| O=C(O)CC(O)C(=O)O (centres unmarked) [malate] | 168 ± 19 µM |
| OC[C@H]1OC(O)[C@@H](O)[C@@H](O)[C@@H]1O (some centres unmarked) [mannose] | 39.6 ± 9 µM |
| c1ncc2nc[nH]c2n1 [purine] | 21 ± 6 µM |

same assay, conditions: binding to Tlp10^LBD by SPR

| SMILES | SPR |
| --- | --- |
| N=C(N)NCCC[C@H](N)C(=O)O [arginine] | + |
| N[C@@H](CC(=O)O)C(=O)O [aspartate] | + |
| C[C@H](O)[C@@H](O)[C@@H](O)[C@H](O)C=O [fucose] | + |
| CC[C@H](C)[C@H](N)C(=O)O [isoleucine] | + |
| O=C(O)CC(O)C(=O)O (centres unmarked) [malate] | + |
| OC[C@H]1OC(O)[C@@H](O)[C@@H](O)[C@@H]1O (some centres unmarked) [mannose] | + |
| c1ncc2nc[nH]c2n1 [purine] | + |

tested on: C. jejuni 11168-O; experiment: μ-Slide chemotactic cell migration visualisation; format: cell-based; conditions: time-lapse imaging, 10 mM ligand
Procedure, shortened: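 Wild-type, Δtlp10 and complemented C. jejuni 11168-O cells are FITC-labelled. In a μ-Slide, the left reservoir holds bacterial suspension, and the right reservoir and transition zone hold PBS. Once cells near the transition zone, isoleucine or arginine is added to the right reservoir (final 10 mM). In the sequential test, arginine is added at 20 sec after partial migration toward isoleucine. Migration is recorded by time-lapse video at 40× magnification.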

| SMILES | Tlp10-mediated chemotactic response type |
| --- | --- |
| N=C(N)NCCC[C@H](N)C(=O)O [arginine] | chemorepellent response |
| CC[C@H](C)[C@H](N)C(=O)O [isoleucine] | chemoattractant response |

biological target: Tlp10^LBD Y70A (Campylobacter jejuni, UniProt Q0PCA6, Y70A); experiment: biochemical; format: binding, C. jejuni; conditions: not given

| SMILES | Kd |
| --- | --- |
| N=C(N)NCCC[C@H](N)C(=O)O [arginine] | 19.1 ± 12 µM |
| N[C@@H](CC(=O)O)C(=O)O [aspartate] | 38.9 ± 11 µM |
| C[C@H](O)[C@@H](O)[C@@H](O)[C@H](O)C=O [fucose] | 34 ± 7 µM |
| CC[C@H](C)[C@H](N)C(=O)O [isoleucine] | 28.1 ± 6 µM |
| O=C(O)CC(O)C(=O)O (centres unmarked) [malate] | 184 ± 14 µM |
| OC[C@H]1OC(O)[C@@H](O)[C@@H](O)[C@@H]1O (some centres unmarked) [mannose] | 43.3 ± 3 µM |
| c1ncc2nc[nH]c2n1 [purine] | 16 ± 1 µM |

tested on: C. jejuni 11168-O; experiment: μ-Slide chemotaxis cell enumeration assay; format: cell-based; conditions: 10 mM chemoeffector
Procedure, shortened: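 Wild-type, Δtlp10LBD and complemented strains are harvested from MHA plates into PBS, adjusted to OD600 1 and mixed 1:1 (vol:vol) with 1% LMT. The opposite μ-Slide reservoir holds chemoeffector (final 10 mM) in LMT (final 0.35%). Slides are incubated 3 h at 42°C, microaerobic. Cells in the chemoeffector reservoir are enumerated by viable count. Three biological repeats are run, each in triplicate.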

| SMILES | Tlp10-mediated chemotactic response type | migration of Δtlp10^LBD cells toward ligand compared with wild-type |
| --- | --- | --- |
| C[C@H](O)[C@@H](O)[C@@H](O)[C@H](O)C=O [fucose] | attractant response | decreased |
| OC[C@H]1OC(O)[C@@H](O)[C@@H](O)[C@@H]1O (some centres unmarked) [mannose] | attractant response | decreased |

biological target: T1, Tlp10^LBD wild type; experiment: not given; format: binding; conditions: competition SPR, compounds at 10x KD

| SMILES | ligand-binding site on Tlp10^LBD |
| --- | --- |
| N=C(N)NCCC[C@H](N)C(=O)O [arginine] | site A |
| N[C@@H](CC(=O)O)C(=O)O [aspartate] | both site A and site B with a preference for site B |
| C[C@H](O)[C@@H](O)[C@@H](O)[C@H](O)C=O [fucose] | site B |
| CC[C@H](C)[C@H](N)C(=O)O [isoleucine] | site A |
| O=C(O)CC(O)C(=O)O (centres unmarked) [malate] | site B |
| OC[C@H]1OC(O)[C@@H](O)[C@@H](O)[C@@H]1O (some centres unmarked) [mannose] | site B |
| c1ncc2nc[nH]c2n1 [purine] | site A |

biological target: Tlp10^LBD H193A (Campylobacter jejuni, UniProt Q0PCA6, H193A); experiment: biochemical; format: binding, C. jejuni; conditions: not given

| SMILES | Kd |
| --- | --- |
| N=C(N)NCCC[C@H](N)C(=O)O [arginine] | 29 ± 8 µM |
| N[C@@H](CC(=O)O)C(=O)O [aspartate] | 30.9 ± 9 µM |
| C[C@H](O)[C@@H](O)[C@@H](O)[C@H](O)C=O [fucose] | 28 ± 3 µM |
| CC[C@H](C)[C@H](N)C(=O)O [isoleucine] | 30.8 ± 7 µM |
| O=C(O)CC(O)C(=O)O (centres unmarked) [malate] | 161 ± 23 µM |
| OC[C@H]1OC(O)[C@@H](O)[C@@H](O)[C@@H]1O (some centres unmarked) [mannose] | 32.1 ± 12 µM |
| c1ncc2nc[nH]c2n1 [purine] | 19 ± 2 µM |

tested on: Tlp10^LBD; experiment: Glycan and small molecule array binding of purified Tlp10 LBD; parameters: species or system C. jejuni; conditions: binding to Tlp10^LBD on glycan / small molecule array

| SMILES | array |
| --- | --- |
| N=C(N)NCCC[C@H](N)C(=O)O [arginine] | + |
| N[C@@H](CC(=O)O)C(=O)O [aspartate] | + |
| C[C@H](O)[C@@H](O)[C@@H](O)[C@H](O)C=O [fucose] | + |
| CC[C@H](C)[C@H](N)C(=O)O [isoleucine] | + |
| OC[C@H]1OC(O)[C@@H](O)[C@@H](O)[C@@H]1O (some centres unmarked) [mannose] | + |
| c1ncc2nc[nH]c2n1 [purine] | + |

tested on: C. jejuni 11168-O adherence to Caco-2, HCT116 and HCT116MUC1 cells; experiment: Adherence of C. jejuni to cultured human cells with glycan competition; format: cell-based; conditions: 11168-O wild-type and Δtlp10^LBDc strains, 5 mM glycan

| SMILES | effect on adherence to all cell lines tested |
| --- | --- |
| C[C@H](O)[C@@H](O)[C@@H](O)[C@H](O)C=O [fucose] | suppressed the adherence; also recorded: less effective than that by galactose |

tested on: C. jejuni 11168-O; experiment: not given; format: cell-based; conditions: nutrient-depleted chemotaxis assay, 2 mM ligand

| SMILES | Tlp10-mediated chemotactic response type | migration of Δtlp10^LBD strain towards ligand compared to wild-type |
| --- | --- | --- |
| N=C(N)NCCC[C@H](N)C(=O)O [arginine] | repellent response | increase in migration |
| N[C@@H](CC(=O)O)C(=O)O [aspartate] | attractants |  |
| C[C@H](O)[C@@H](O)[C@@H](O)[C@H](O)C=O [fucose] | attractants |  |
| CC[C@H](C)[C@H](N)C(=O)O [isoleucine] | attractants |  |
| O=C(O)CC(O)C(=O)O (centres unmarked) [malate] | attractants |  |
| OC[C@H]1OC(O)[C@@H](O)[C@@H](O)[C@@H]1O (some centres unmarked) [mannose] | attractants |  |
| c1ncc2nc[nH]c2n1 [purine] |  | not significantly affected |

Source: PMC8112392 (Science signaling, 2021)
